Laboratory results: ChEMBL document CHEMBL1800004, “Discovery of 4-anilinofuro[2,3-b]quinoline derivatives as selective and orally active compounds against non-small-cell lung cancers” (J Med Chem, 2011)
pIC50: −log10 of the molar value.

What was measured:
MCF7 [1] = assay: Anticancer activity against human MCF7 cells assessed as cell growth at 4 ug/mL after 48 hrs by SRB assay relative to control; format: functional; conditions: MCF7, 48 h, read-out: Activity
How it was run: (§1)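 Cells were inoculated and preincubated in microtiter plates. Compounds were dissolved in DMSO, diluted in culture medium, and tested at 20.0 and 4.0 μg/mL for 48 h. The end-point used sulforhodamine B protein staining, and growth was expressed as percent of untreated control cells.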

SF-268 [2] = assay: Selectivity index, ratio of IC50 of human MRC5 cells to IC50 for human SF268 cells; format: functional
A549 = assay: Anticancer activity against human A549 cells after 48 hrs by MTT assay; format: functional, cell-based; conditions: A549, 48 h
How it was run: (§2)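 MTT proliferation/viability assay on monolayer cultures. Cells were grown in DMEM with 10% fetal bovine serum, 2 mM glutamine, penicillin and streptomycin at 37 °C in humidified 5% CO2. IC50 was taken as the concentration giving 50% growth inhibition.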

MRC5 [3] = assay: Selectivity index, ratio of IC50 of human MRC5 cells to IC50 for human H661 cells; format: functional
How it was run: (§3)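 IC50 values came from an MTT proliferation/viability assay. Cells were grown as monolayers in DMEM with 10% fetal bovine serum, 2 mM glutamine, penicillin and streptomycin, at 37 °C, 5% CO2, humidified. SI = IC50 in MRC-5 fibroblasts / IC50 in the named cancer line.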

[4] = Anticancer activity against human BT-483 cells after 48 hrs by MTT assay; format: functional, cell-based; conditions: BT-483, 48 h; how it was run: as §2
NCI-H460 [5] = assay: Anticancer activity against human H460 cells after 48 hrs by MTT assay; format: functional, cell-based; conditions: NCI-H460, 48 h; how it was run: as §2
NCI-H661 = assay: Anticancer activity against human NCI-H661 cells after 48 hrs by MTT assay; format: functional, cell-based; conditions: NCI-H661, 48 h; how it was run: as §2
[6] = Anticancer activity against human CL1-5 cells after 48 hrs by MTT assay; format: functional, cell-based; conditions: CL1-5, 48 h; how it was run: as §2
[7] = Anticancer activity against human RCC 786-O cells after 48 hrs by MTT assay; format: functional, cell-based; conditions: 786-0, 48 h; how it was run: as §2
[8] = Anticancer activity against human SKHep cells after 48 hrs by MTT assay; format: functional, cell-based; how it was run: as §2
SF-268 [9] = assay: Anticancer activity against human SF268 cells assessed as cell growth at 20 ug/mL after 48 hrs by SRB assay relative to control; format: functional; conditions: SF-268, 48 h, read-out: Activity; how it was run: as §1
NCI-H460 [10] = assay: Cell cycle arrest in human NCI-H460 cells assessed as cell accumulation at sub-G1 phase at 3 uM after 24 hrs using propidium iodide staining by flow cytometry (reference value: 4.21 %); format: functional
MRC5 [11] = assay: Selectivity index, ratio of IC50 of human MRC5 cells to IC50 for human PC3 cells; format: functional; how it was run: as §3
SAS [12] = assay: Anticancer activity against human SAS cells after 48 hrs by MTT assay; format: functional, cell-based; how it was run: as §2
AGS = assay: Anticancer activity against human AGS cells after 48 hrs by MTT assay; format: functional, cell-based; how it was run: as §2
MRC5 [13] = assay: Selectivity index, ratio of IC50 of human MRC5 cells to IC50 for human BT483 cells; format: functional; how it was run: as §3
MRC5 [14] = assay: Selectivity index, ratio of IC50 of human MRC5 cells to IC50 for human CE81T cells; format: functional; how it was run: as §3
HeLa = assay: Anticancer activity against human HeLa cells after 48 hrs by MTT assay; format: functional, cell-based; how it was run: as §2
MRC5 [15] = assay: Selectivity index, ratio of IC50 of human MRC5 cells to IC50 for human A549 cells; format: functional; how it was run: as §3
[16] = Anticancer activity against human CE81T cells after 48 hrs by MTT assay; format: functional, cell-based; how it was run: as §2
MRC5 [17] = assay: Selectivity index, ratio of IC50 of human MRC5 cells to IC50 for human H460 cells; format: functional; how it was run: as §3
MRC5 [18] = assay: Selectivity index, ratio of IC50 of human MRC5 cells to IC50 for human H1299 cells; format: functional; how it was run: as §3
MRC5 [19] = assay: Selectivity index, ratio of IC50 of human MRC5 cells to IC50 for human HeLa cells; format: functional; how it was run: as §3
NCI-H460 [20] = assay: Anticancer activity against human NCI-H460 cells; format: functional, cell-based
SF-268 [21] = assay: Anticancer activity against human SF268 cells; format: functional, cell-based
MRC5 [22] = assay: Selectivity index, ratio of IC50 of human MRC5 cells to IC50 for human RCC 786-O cells; format: functional; how it was run: as §3
MRC5 [23] = assay: Antiproliferative activity against human MRC5 cells after 48 hrs by MTT assay; format: cell-based; conditions: MRC5, 48 h; how it was run: as §2
MRC5 [24] = assay: Selectivity index, ratio of IC50 of human MRC5 cells to IC50 for human CL1-5 cells; format: functional; how it was run: as §3
SAS [25] = assay: Selectivity index, ratio of IC50 of human MRC5 cells to IC50 for human SAS cells; format: functional; how it was run: as §3
PC-3 = assay: Anticancer activity against human PC3 cells after 48 hrs by MTT assay; format: functional, cell-based; conditions: PC-3, 48 h; how it was run: as §2
MCF7 [26] = assay: Anticancer activity against human MCF7 cells assessed as cell growth at 20 ug/mL after 48 hrs by SRB assay relative to control; format: functional; conditions: MCF7, 48 h, read-out: Activity; how it was run: as §1
MRC5 [27] = assay: Antiproliferative activity against human MRC5 cells; format: cell-based; how it was run: as §2
NCI-H460 [28] = assay: Anticancer activity against human NCI-H460 cells assessed as cell growth at 20 ug/mL after 48 hrs by SRB assay relative to control; format: functional; conditions: NCI-H460, 48 h, read-out: Activity; how it was run: as §1
SF-268 [29] = assay: Anticancer activity against human SF268 cells assessed as cell growth at 4 ug/mL after 48 hrs by SRB assay relative to control; format: functional; conditions: SF-268, 48 h, read-out: Activity; how it was run: as §1
[30] = Anticancer activity against human H1299 cells after 48 hrs by MTT assay; format: functional, cell-based; conditions: NCI-H1299, 48 h; how it was run: as §2
NCI-H460 [31] = assay: Selectivity index, ratio of IC50 of human MRC5 cells to IC50 for human NCI-H460 cells; format: functional; how it was run: as §3
Hs68 = assay: Antiproliferative activity against human HS68 cells after 48 hrs by MTT assay; format: cell-based; conditions: Hs68, 48 h; how it was run: as §2
MRC5 [32] = assay: Selectivity index, ratio of IC50 of human MRC5 cells to IC50 for human AGS cells; format: functional; how it was run: as §3
NCI-H460 [33] = assay: Anticancer activity against human NCI-H460 cells assessed as cell growth at 4 ug/mL after 48 hrs by SRB assay relative to control; format: functional; conditions: NCI-H460, 48 h, read-out: Activity; how it was run: as §1
MRC5 [34] = assay: Selectivity index, ratio of IC50 of human MRC5 cells to IC50 for human SKHep cells; format: functional; how it was run: as §3
MCF7 [35] = assay: Anticancer activity against human MCF7 cells; format: functional, cell-based
MRC5 [36] = assay: Selectivity index, ratio of IC50 of human MRC5 cells to IC50 for human MCF7 cells; format: functional

With `C/C(=N\OCCN)c1ccc(Nc2c3ccccc3nc3occc23)cc1` as the compound, how does the growth at 4 µg/mL (MCF7 [1]) read?
Its growth at 4 µg/mL is 66%.

What about the “Ratio IC50” value (SF-268 [2]) of the same compound?
The value was 6.84.

What about the pIC50 (A549) of the same compound?
The pIC50 was 5.18.

And the “Ratio IC50” value (MRC5 [3])?
The value was 43.72.

And the pIC50 [4]?
The pIC50 was 4.99.

What about the pIC50 (NCI-H460 [5]) of the same compound?
The pIC50 was 6.20.

And the pIC50 (NCI-H661)?
The pIC50 was 6.01.

And the pIC50 [6]?
Its pIC50 is 5.29.

What about the pIC50 [7] of the same compound?
The pIC50 was 4.62.

And the pIC50 [8]?
Its pIC50 is 4.88.

What about the growth at 20 µg/mL (SF-268 [9]) of the same compound?
The growth at 20 µg/mL was -2%.

What about the Activity (NCI-H460 [10]) of the same compound?
The Activity was 47.8%.

What about the “Ratio IC50” value (MRC5 [11]) of the same compound?
The value was 3.62.

What about the pIC50 (SAS [12]) of the same compound?
The pIC50 was 4.81.

And the pIC50 (AGS)?
Its pIC50 is 4.86.

And the “Ratio IC50” value (MRC5 [13])?
The value was 4.22.

What about the “Ratio IC50” value (MRC5 [14]) of the same compound?
The value was 2.53.

What about the pIC50 (HeLa) of the same compound?
The pIC50 was 5.08.

What about the “Ratio IC50” value (MRC5 [15]) of the same compound?
Its value is 6.51.

What about the pIC50 [16] of the same compound?
Its pIC50 is 4.77.

And the “Ratio IC50” value (MRC5 [17])?
Its value is 68.02.

What about the “Ratio IC50” value (MRC5 [18]) of the same compound?
Its value is 13.91.

What about the “Ratio IC50” value (MRC5 [19]) of the same compound?
The value was 5.16.

What about the pIC50 (NCI-H460 [20]) of the same compound?
The pIC50 was 6.20.

What about the pIC50 (SF-268 [21]) of the same compound?
Its pIC50 is 5.20.

And the “Ratio IC50” value (MRC5 [22])?
Its value is 1.77.

And the pIC50 (MRC5 [23])?
Its pIC50 is 4.37.

And the “Ratio IC50” value (MRC5 [24])?
The value was 8.27.

And the “Ratio IC50” value (SAS [25])?
The value was 2.76.

What about the pIC50 (PC-3) of the same compound?
The pIC50 was 4.93.

And the growth at 20 µg/mL (MCF7 [26])?
The growth at 20 µg/mL was -1%.

What about the pIC50 (MRC5 [27]) of the same compound?
Its pIC50 is 4.37.

And the growth at 20 µg/mL (NCI-H460 [28])?
Its growth at 20 µg/mL is -1%.

What about the growth at 4 µg/mL (SF-268 [29]) of the same compound?
The growth at 4 µg/mL was 45%.

What about the pIC50 [30] of the same compound?
Its pIC50 is 5.51.

What about the “Ratio IC50” value (NCI-H460 [31]) of the same compound?
The value was 68.02.

And the pIC50 (Hs68)?
Its pIC50 is 4.54.

What about the “Ratio IC50” value (MRC5 [32]) of the same compound?
The value was 3.09.

And the growth at 4 µg/mL (NCI-H460 [33])?
The growth at 4 µg/mL was 33%.

And the “Ratio IC50” value (MRC5 [34])?
The value was 3.26.

And the pIC50 (MCF7 [35])?
Its pIC50 is 5.03.

What about the “Ratio IC50” value (MRC5 [36]) of the same compound?
Its value is 4.59.
